pIC50: −log10 of the molar value. “Also recorded” adds a separate entry of the source.
Key:
c-Met [1] = settings: GTL-16 gastric cancer cells, cited from earlier work
tyrosine kinases = settings: cited from earlier work
[2] = tested on: metastatic or locally advanced solid tumors; assay: anti-tumor activity; format: in vivo, human
Procedure, shortened: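 Adults with histologically confirmed metastatic or locally advanced solid tumors lacking standard therapy, ECOG 0–1, received test compound twice daily from 50 mg in escalating cohorts. Cycle 1 was 14 days followed by a 1-week holiday, cycles 2–4 were 14 days, and cycles from 5 on were 28 days. RECIST 1.0 imaging at end of cycle 4, then every two cycles. All patients dosed at least once analysed.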

GTL-16 xenograft = settings: twice-daily 100 mg/kg orally, cited from earlier work
c-Met [3] = settings: A549 non-small cell lung carcinoma cell line; cited from earlier work
[4] = tested on: non-small cell lung cancer cell lines; settings: high c-Met expressing cell lines; cited from earlier work
c-Met [5] = settings: read-out: IC50 towards c-Met; cited from earlier work
[6] = tested on: gastric and non-small cell lung cell lines; settings: a number of cell lines; most pronounced in gastric and non-small cell lung cell lines; cited from earlier work
[7] = tested on: patients with metastatic or locally advanced solid tumors; assay: Phase I dose escalation: safety, DLT, MTD; format: in vivo
[8] = tested on: ovarian cancer cell lines; settings: with paclitaxel + carboplatin, multiple ovarian cancer cell lines; cited from earlier work
[9] = plasma pharmacokinetics in patients; format: in vivo, human
medullary thyroid cancer = settings: monotherapy; cited from earlier work
[10] = Dose Level 5, 550 mg BID, Fatigue
[11] = Dose Level 6, 750 mg BID, Nausea
[12] = Dose Level 7, 1050 mg BID, Nausea
[13] = Dose Level 7, 1050 mg BID, Vomiting
[14] = Dose Level 8, 1500 mg BID, Elevated ALT
[15] = Dose Level 8, 1500 mg BID, Elevated AST
[16] = Dose Level 8, 1500 mg BID, Elevated Amylase
[17] = Dose Level 8, 1500 mg BID, Hypokalaemia

In the case of `Cn1cc(-c2cnc3ccc4ccc(CS(=O)(=O)NCc5ccccn5)cc4c(=O)c3c2)cn1` [MK-8033, 1-[3-(1-methyl-1H-pyrazol-4-yl)-5-oxo-5H-benzo[4,5]cyclohepta[1,2-b]pyridin-7-yl] -N-(pyridin-2-ylmethyl)methanesulfonamide], the “autophosphorylation of c-Met in the C-terminal docking site” value (c-Met [1]; constitutively activated c-MET) is given as “potently inhibited”, the “downstream signaling events such as ERK1/2 and AKT” value (c-Met [1]) is given as “inhibited” and the selectivity (tyrosine kinases) is given as “target multiple tyrosine kinases”. The “median progression-free survival (PFS)” value ([2]; 95% confidence interval 42–115 days) was 57 days, the PFS rate ([2]; at 6 weeks) was 80.4% and the PFS rate ([2]; at 12 weeks) was 15.2%. The “patients with stable disease (SD), %” value ([2]; best response) was 18.2%, the “patients with partial response (PR)” value ([2]; endometrioid adenocarcinoma) was “One” and the “patients with best response of progressive disease (PD), %” value ([2]; human, in vivo) was 71.7%. The “PFS of the responding patient” value ([2]; patient with endometrioid adenocarcinoma) was 846 days, the “plasma concentrations relative to IC50 for target inhibition” value (GTL-16 xenograft; mice) was “exceeding the IC50 for target inhibition for 24 h/day” and the tolerability (GTL-16 xenograft; mice) was “well-tolerated”. For the same compound, the “pathway activation and tumor growth” value (GTL-16 xenograft) was “inhibited”, the “HGF-induced phosphorylation of c-Met” value (c-Met [3]) was “inhibited” and the “phosphorylation of AKT and ERK1/2” value (c-Met [3]) was “inhibited”. The radiosensitization [4] was “radiosensitized”, the pIC50 (c-Met [5]) was 9.00 and the IC50 for proliferation [6] was “sub-micromolar”. The “No. of Subjects with a DLT” value ([7]; Dose Level 1 (n = 1), 50 mg BID, Total) was 0, the “No. of Subjects with a DLT” value ([7]; Dose Level 2 (n = 1), 100 mg BID, Total) was 0 and the “No. of Subjects with a DLT” value ([7]; Dose Level 3 (n = 3), 200 mg BID, Total) was 0. The “No. of Subjects with a DLT” value ([7]; Dose Level 4 (n = 4), 400 mg BID, Total) was 0, the “No. of Subjects with a DLT” value ([7]; Dose Level 5 (n = 7), 550 mg BID, Fatigue) was 1 and the “No. of Subjects with a DLT” value ([7]; Dose Level 5 (n = 7), 550 mg BID, Total) was 1. The “Number of DLTs Grade 1” value [7, 10] was 0, the “Number of DLTs Grade 2” value [7, 10] was 0 and the “Number of DLTs Grade 3” value [7, 10] was 1. For the same compound, the “Number of DLTs Grade 4” value [7, 10] was 0, the “No. of Subjects with a DLT” value ([7]; Dose Level 6 (n = 18), 750 mg BID, Nausea) was 1 and the “No. of Subjects with a DLT” value ([7]; Dose Level 6 (n = 18), 750 mg BID, Total) was 1. The “Number of DLTs Grade 1” value [7, 11] was 0, the “Number of DLTs Grade 2” value [7, 11] was 1 and the “Number of DLTs Grade 3” value [7, 11] was 0. For the same compound, the “Number of DLTs Grade 4” value [7, 11] was 0, the “No. of Subjects with a DLT” value ([7]; Dose Level 7 (n = 6), 1050 mg BID, Nausea) was 2 and the “No. of Subjects with a DLT” value ([7]; Dose Level 7 (n = 6), 1050 mg BID, Total) was 2. For the same compound, the “No. of Subjects with a DLT” value ([7]; Dose Level 7 (n = 6), 1050 mg BID, Vomiting) was 2, the “Number of DLTs Grade 1” value [7, 12] was 0 and the “Number of DLTs Grade 2” value [7, 12] was 0. The “Number of DLTs Grade 3” value [7, 12] was 2, the “Number of DLTs Grade 4” value [7, 12] was 0 and the “Number of DLTs Grade 1” value [7, 13] was 0. The “Number of DLTs Grade 2” value [7, 13] was 1, the “Number of DLTs Grade 3” value [7, 13] was 1 and the “Number of DLTs Grade 4” value [7, 13] was 0. The “No. of Subjects with a DLT” value ([7]; Dose Level 8 (n = 3), 1500 mg BID, Elevated ALT) was 1, the “No. of Subjects with a DLT” value ([7]; Dose Level 8 (n = 3), 1500 mg BID, Elevated AST) was 1 and the “No. of Subjects with a DLT” value ([7]; Dose Level 8 (n = 3), 1500 mg BID, Elevated Amylase) was 1. For the same compound, the “No. of Subjects with a DLT” value ([7]; Dose Level 8 (n = 3), 1500 mg BID, Hypokalaemia) was 1, the “No. of Subjects with a DLT” value ([7]; Dose Level 8 (n = 3), 1500 mg BID, Total) was 2 and the “Number of DLTs Grade 1” value [7, 14] was 0. The “Number of DLTs Grade 2” value [7, 14] was 0, the “Number of DLTs Grade 3” value [7, 14] was 1 and the “Number of DLTs Grade 4” value [7, 14] was 0. The “Number of DLTs Grade 1” value [7, 15] was 0, the “Number of DLTs Grade 2” value [7, 15] was 0 and the “Number of DLTs Grade 3” value [7, 15] was 1. For the same compound, the “Number of DLTs Grade 4” value [7, 15] was 0, the “Number of DLTs Grade 1” value [7, 16] was 0 and the “Number of DLTs Grade 2” value [7, 16] was 0. The “Number of DLTs Grade 3” value [7, 16] was 1, the “Number of DLTs Grade 4” value [7, 16] was 0 and the “Number of DLTs Grade 1” value [7, 17] was 0. The “Number of DLTs Grade 2” value [7, 17] was 0, the “Number of DLTs Grade 3” value [7, 17] was 0 and the “Number of DLTs Grade 4” value [7, 17] was 1. For the same compound, the “No. of Subjects with a DLT” value ([7]; Part C - (n = 3), 750 mg BID, Total) was 0, the “patients who died during the study” value ([7]; determined by investigators to be unrelated to MK-8033) was “Five” and the “maximum tolerated dose (MTD)” value ([7]; dose level 6, oral) was 750 mg BID. For the same compound, the “recommended phase II dose (RP2D)” value ([7]; dose level 6, acute and chronic toxicity, TITE-CRM) was 750 mg BID, the “Alopecia, All Grades, %” value ([7]; treatment-related, n = 46) was 19.6% and the “Anorexia, All Grades, %” value ([7]; treatment-related, n = 46) was 17.4%. The “Decreased Hemoglobin, All Grades, %” value ([7]; treatment-related, n = 46) was 6.5%, the “Decreased Hemoglobin, Grade ≥ 3, %” value ([7]; treatment-related, n = 46) was 2.2% and the “Diarrhea, All Grades, %” value ([7]; treatment-related, n = 46) was 6.5%. The “Dysgeusia, All Grades, %” value ([7]; treatment-related, n = 46) was 8.7%, the “Dyspepsia, All Grades, %” value ([7]; treatment-related, n = 46) was 6.5% and the “Dyspepsia, Grade ≥ 3, %” value ([7]; treatment-related, n = 46) was 4.3%. For the same compound, the “Elevated ALT, All Grades, %” value ([7]; treatment-related, n = 46) was 17.4%, the “Elevated ALT, Grade ≥ 3, %” value ([7]; treatment-related, n = 46) was 2.2% and the “Elevated AST, All Grades, %” value ([7]; treatment-related, n = 46) was 10.9%. For the same compound, the “Elevated AST, Grade ≥ 3, %” value ([7]; treatment-related, n = 46) was 2.2%, the “Elevated Amylase, All Grades, %” value ([7]; treatment-related, n = 46) was 6.5% and the “Elevated Amylase, Grade ≥ 3, %” value ([7]; treatment-related, n = 46) was 4.3%. For the same compound, the “Elevated Creatinine, All Grades, %” value ([7]; treatment-related, n = 46) was 13.0%, the “Elevated Lipase, All Grades, %” value ([7]; treatment-related, n = 46) was 6.5% and the “Elevated Lipase, Grade ≥ 3, %” value ([7]; treatment-related, n = 46) was 4.3%. The “Fatigue, All Grades, %” value ([7]; treatment-related, n = 46) was 28.3%, the “Fatigue, Grade ≥ 3, %” value ([7]; treatment-related, n = 46) was 2.2% and the “Headache, All Grades, %” value ([7]; treatment-related, n = 46) was 6.5%. The “Hypokalemia, All Grades, %” value ([7]; treatment-related, n = 46) was 6.5%, the “Hypokalemia, Grade ≥ 3, %” value ([7]; treatment-related, n = 46) was 2.2% and the “Lymphopenia, All Grades, %” value ([7]; treatment-related, n = 46) was 8.7%. For the same compound, the “Lymphopenia, Grade ≥ 3, %” value ([7]; treatment-related, n = 46) was 4.3%, the “Nausea, All Grades, %” value ([7]; treatment-related, n = 46) was 21.7% and the “Nausea, Grade ≥ 3, %” value ([7]; treatment-related, n = 46) was 4.3%. The “Vomiting, All Grades, %” value ([7]; treatment-related, n = 46) was 13.0%, the “Vomiting, Grade ≥ 3, %” value ([7]; treatment-related, n = 46) was 2.2% and the “cell growth inhibition in combination with chemotherapy” value [8] was “synergized”. For the same compound, the “max concentration versus dose” value ([9]; 50 to 1500 mg BID, dose proportionality not assessable) was “appears to increase with dose”, the “Day 14/Day 1 geometric mean accumulation ratios for Cmax” value ([9]; 200 to 1500 mg BID dose range, not conclusive) was 1.2 to 4.2 and the “impact of co-administered omeprazole on steady state Cmax, AUC0–12h and Tmax” value ([9]; Part C, 770 mg BID with or without 20 mg omeprazole, two patients) was “no effect; also recorded: does not appear to strongly impact”. The Tmax ([9]; human, plasma, oral) was 1 to 3 h.

For `COc1cc2nccc(Oc3ccc(NC(=O)C4(C(=O)Nc5ccc(F)cc5)CC4)cc3)c2cc1OC` [cabozantinib], the response rate (medullary thyroid cancer) is listed as 49% and the pIC50 (c-Met [5]) is listed as 8.89.

For `O=C1NC(=O)[C@@H](c2cn3c4c(cccc24)CCC3)[C@@H]1c1c[nH]c2ccccc12` [tivantinib, reference compound], the selectivity (tyrosine kinases) is listed as “only binds to c-Met” and the pIC50 (c-Met [5]) is listed as 7.00.

— paper PMC7507839 (Investigational new drugs, 2018)
